The source of these data is ChEMBL document CHEMBL1759902, “Synthesis and structure-activity relationship of N-(2-arylethyl) isoquinoline derivatives as human scavenger receptor CD36 antagonists” (Eur J Med Chem, 2011).

In general, inhibition refers to the drop in the measured response relative to a control, in per cent. As usually defined, the pIC50 is the IC50 on a negative log10 scale, so that one unit is a factor of ten.

pIC50: −log10 of the molar value. Active and inactive are the calls of the source. No cut-off for these calls is given here. Non-standard residues stand in square brackets, D forms with d. Residues, ends and D or L forms follow the SMILES beside them. dTrp(2-Me) = Cc1[nH]c2ccccc2c1C[C@@H](N)C(=O)O A value given as a limit tells only on which side of the number the result lay.

The target in assay [1] is T1, Platelet glycoprotein 4 (Homo sapiens, UniProt P16671). Nature of the assay: Antagonist activity at human CD36-oxLDL binding at 10 ug/mL after 2 hrs by ELISA. Background: In an ELISA, binding on a coated surface is turned into a signal by an enzyme label.
Assay [2] concerns the target T1, Platelet glycoprotein 4. Kind of assay: Antagonist activity at human CD36-oxLDL binding after 2 hrs by ELISA. The procedure, abridged: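 Plate wells coated with oxLDL at 4 °C for 8–12 h, washed with PBS and blocked in PBS/1% BSA for 1–2 h at 4 °C. His-tagged CD36 or vector control protein added for 1 h at 4 °C, then compound or hexarelin, incubated 2 h.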
Assay [3] concerns the target T1, Platelet glycoprotein 4. Kind of assay: Antagonist activity at human CD36 expressed in insect Sf9 cells assessed as inhibition of DiL-acetylated LDL uptake at 10 ug/ml after 5 hrs by fluorometric analysis. The assay is classed as functional. In a few lines: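 Sf9 cells in Grace's medium with 10% heat-inactivated FBS at 27 °C, plated at 6.0×10⁵ cells/well, infected 1 h with recombinant hCD36 or wild-type baculovirus, then refed. After two days, washed into Grace/0.5% BSA. Compound added from DMSO for 1 h at 27 °C, then DiI-AcLDL.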

For assay [4], the target named is T1, Platelet glycoprotein 4. Nature of the assay: Antagonist activity at human CD36-oxLDL binding at 10 uM after 2 hrs by ELISA.

T1 sequence (P16671 whole entry): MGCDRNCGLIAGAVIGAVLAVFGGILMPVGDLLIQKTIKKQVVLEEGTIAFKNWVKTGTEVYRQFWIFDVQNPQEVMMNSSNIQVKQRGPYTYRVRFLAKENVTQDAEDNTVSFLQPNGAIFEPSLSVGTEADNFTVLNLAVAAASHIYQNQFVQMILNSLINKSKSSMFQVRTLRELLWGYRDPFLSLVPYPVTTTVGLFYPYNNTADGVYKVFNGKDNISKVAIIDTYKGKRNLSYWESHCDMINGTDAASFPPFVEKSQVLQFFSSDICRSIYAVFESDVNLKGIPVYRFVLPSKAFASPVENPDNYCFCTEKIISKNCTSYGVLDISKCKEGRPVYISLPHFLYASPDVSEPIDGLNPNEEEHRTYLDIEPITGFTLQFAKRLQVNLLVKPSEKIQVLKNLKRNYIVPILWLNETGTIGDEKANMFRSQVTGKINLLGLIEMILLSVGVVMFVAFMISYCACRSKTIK

In the case of `COc1cc2cc[n+](CCc3ccccc3)cc2cc1OC`, at Platelet glycoprotein 4 [1], the inhibition worked out at 10%.

As for `COc1cc2cc[n+](CCc3cccc(F)c3)cc2cc1OC`, the inhibition at Platelet glycoprotein 4 [1] turned out to be 20.9%. Turning to `COc1cc2c[n+](CCc3ccc(F)cc3)ccc2cc1O`, the inhibition on Platelet glycoprotein 4 [1] amounted to 42.4%. On Platelet glycoprotein 4 [2], this compound had a pIC50 of 5.22. In addition, the inhibition result on Platelet glycoprotein 4 [3] is “Active”. With `COc1ccc2cc[n+](CCc3ccccc3)cc2c1OC`, the inhibition on Platelet glycoprotein 4 [1] was below 10%.

With `COc1ccc2cc[n+](CCc3ccccc3C)cc2c1OC`, the inhibition on Platelet glycoprotein 4 [1] amounted to 46.6%. The compound further had a pIC50 on Platelet glycoprotein 4 [2] of 5.36. Moreover, at Platelet glycoprotein 4 [3], the inhibition entry was “Active”. As to `COc1cc2cc[n+](CCc3ccc(Cl)cc3)cc2cc1OC`, on Platelet glycoprotein 4 [1], the inhibition is below 10%.

For the compound `COc1cc2c[n+](CCc3ccc(Cl)cc3)ccc2cc1O`, the inhibition at Platelet glycoprotein 4 [1] is below 10%. Same read-out and setting: then `COc1ccc2cc[n+](CCc3ccccc3)cc2c1`, with 47.4%. At Platelet glycoprotein 4 [1], `COc1cc2cc[n+](CCc3cccc(C(F)(F)F)c3)cc2cc1OC` had an inhibition below 10%. Still for that read-out and setting: the value for `COc1cc2c[n+](CCc3cccc(Cl)c3)c(O)cc2cc1O` was 33.2%. Same read-out and setting: the value for `COc1cc2c[n+](CCc3cccc(F)c3)c(O)cc2cc1O` was below 10%.

Take `COc1ccc2cc[n+](CCc3ccc(Cl)cc3)cc2c1OC`: the inhibition at Platelet glycoprotein 4 [1] turned out to be 25.4%. In turn, `COc1ccc(CC[n+]2ccc3cc(O)c(OC)cc3c2)cc1` registered an inhibition at Platelet glycoprotein 4 [1] of 76.3%. Further, at Platelet glycoprotein 4 [3], the inhibition entry was “Active”. In turn, `COc1ccc(CC[n+]2ccc3ccc(OC)c(O)c3c2)cc1` showed an inhibition on Platelet glycoprotein 4 [1] below 10%. On Platelet glycoprotein 4 [1], `Oc1ccc2cc[n+](CCc3ccccc3F)cc2c1` had an inhibition of 21.7%.

As for `COc1ccc(CC[n+]2ccc3ccc(O)cc3c2)cc1`, the inhibition at Platelet glycoprotein 4 [1] stood at 28.7%. `Oc1ccc2cc[n+](CCc3cccc(C(F)(F)F)c3)cc2c1` displayed an inhibition at Platelet glycoprotein 4 [1] of 48.4%. The compound further had a pIC50 at Platelet glycoprotein 4 [2] of 5.47. For the same compound, the inhibition result at Platelet glycoprotein 4 [3] was “Active”. Take `COc1cc2c[n+](CCc3ccccc3C)c(O)cc2cc1O`: the inhibition on Platelet glycoprotein 4 [1] is below 10%.

With `COc1ccc(CC[n+]2ccc3cc(OC)c(OC)cc3c2)cc1`, on Platelet glycoprotein 4 [1], the inhibition worked out at 28.6%. For the compound `COc1cc2c[n+](CCc3cccc(Cl)c3)ccc2cc1O`, on Platelet glycoprotein 4 [1], the inhibition was 33.6%. As to `COc1ccc2cc[n+](CCc3ccccc3)cc2c1O`, the inhibition on Platelet glycoprotein 4 [1] amounted to 77.9%. On Platelet glycoprotein 4 [2], the pIC50 was 6.20. At Platelet glycoprotein 4 [3], the inhibition entry is “Active”.

Consider `COc1ccc2cc[n+](CCc3ccccc3C)cc2c1O`, for which the inhibition on Platelet glycoprotein 4 [1] was 11.5%. On the same count and under the same terms, then `COc1ccc2cc[n+](CCc3ccc(F)cc3)cc2c1O`, with 29.6%. Compound `COc1ccc2cc[n+](CCc3cccc(F)c3)cc2c1OC` displayed an inhibition at Platelet glycoprotein 4 [1] of 52.1%. The pIC50 on Platelet glycoprotein 4 [2] is 5.16. Moreover, the inhibition result at Platelet glycoprotein 4 [3] was “Active”. With `Cc1[nH]c2ccccc2c1C[C@@H](NC(=O)[C@@H](N)Cc1c[nH]cn1)C(=O)N[C@@H](C)C(=O)N[C@@H](Cc1c[nH]c2ccccc12)C(=O)N[C@H](Cc1ccccc1)C(=O)N[C@@H](CCCCN)C(N)=O` (H-H[dTrp(2-Me)]AW[dF]K-NH2), the inhibition at Platelet glycoprotein 4 [4] stood at 37.6%. Turning to `COc1cc2c[n+](CCc3ccccc3)ccc2cc1O`, the inhibition at Platelet glycoprotein 4 [1] worked out at 31%. Turning to `Oc1ccc2cc[n+](CCc3ccccc3)cc2c1`, on Platelet glycoprotein 4 [1], the inhibition is below 10%.
